Assay outcomes deposited in PubChem by several laboratories.
NadD block = inhibitors of S. aureus NadD, primary screen, biochemical, colorimetric, uHTS. purified NadD enzyme, colorimetric absorbance read-out. 360,000 tested, 0.78% active. Nicotinate-nucleotide adenylyltransferase NadD (Staphylococcus aureus N315). AID 602399, 2012. inhibition, % at 20 µM; in the data active = inhibition above about 26%
Pemphigus Ab inh = inhibitors of pemphigus antibody binding to DSG3, primary screen, biochemical, bead-based, flow cytometry, scFv-GFP. Desmoglein-3 (Homo sapiens), P32926. DSG3-coupled beads, scFv-anti-DSG3-GFP binding; stronger effect = lower value. binding (percent of control), % at 10 µM. 310,000 tested, 0.48% active. AID 588358, 2011;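 active = binding more than 3 SD below its plate's average and above zero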;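 also: hits lower antibody fragment binding to DSG3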
HCV core dimer = inhibitors of HCV core protein dimerization, primary screen, biochemical, TR-FRET, high-throughput; TR-FRET GST/Flag-core106 dimerization, 1536-well; inhibition, % at 5 µM; 300,000 tested, 0.33% active; AID 1899, 2009;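 active = inhibition above the mean of all tested compounds plus 3 SD, set per screening campaign, cut at about 45% in these data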
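Material: GST/Flag-tagged HCV core106 proteins. Incubation: 4 h, 22.5 °C incubation. Read-out basis: inhibition (%) from 671 over 617 nm ratio. Measured by: TR-FRET, excitation 340 nm, emission 617 and 671 nm.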
Rce1 inh = yeast Rce1p protease inhibitors, primary screen, biochemical, fluorescence, cell-free homogeneous; AID 2563, 2010; CAAX prenyl protease 2 (Saccharomyces cerevisiae (strain ATCC 204508 / S288c)), Q03530; yeast membranes, quenched prenylated peptide cleavage fluorescence; 290,000 tested, 0.27% active; calls only;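 active = fall in fluorescence gain of 50% or more versus controls, with final raw signal at or below 3038400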;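 also: plate controls were neutral control wells for no effect and wells lacking membranes for full effect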
Tb MetRS inh = T. brucei MetRS inhibitors, primary screen, biochemical, luminescence. 360,000 tested, 0.4% active. inhibition, % at 11.9 µM. purified T. brucei MetRS, ATP depletion, Kinase-Glo luminescence. AID 624268, 2012;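 active = inhibition above a per-plate cutoff of the control wells' mean inhibition plus 3 SD, cut at about 5.5% in these data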;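 also: 0% = DMSO wells median and 100% = median of wells with control inhibitor compound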
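Dosing: 11.9 µM single point; system: parasite MetRS enzyme; technique: luminescence of leftover ATP; times: 15 min enzyme-compound preincubation, 2 h reaction, 10 min detection, 25 °C; replicates: each compound tested once; read-out basis: percent inhibition relative to median high and low control wells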
NadD inh conf = inhibitors of S. aureus NadD, confirmation, biochemical, colorimetric, single concentration | inhibition, % at 20 µM | purified S. aureus NadD, colorimetric enzyme assay | 2,000 tested, 13% active | shares compounds with NadD block; in the data active = inhibition mostly above about 42%, no sharp cut-off; inactive = mostly below about 42%
Numbers without * were called inactive; i = inactive; nt = not tested or not shown. The list is not random: actives were taken first. Their share in the collection is about 1.9%.

SMILES	NadD block	Pemphigus Ab inh	HCV core dimer	Rce1 inh	Tb MetRS inh	NadD inh conf
CC1(C)CC(=O)CC2(C1)NCC(c1ccccc1)c1c2[nH]c2ccccc12 (configuration not stated)	1.9	107.2	-3.2	i	-0.5	nt
COCCSc1ccccc1C(=O)Nc1cc(C)cc(C)c1	2.2	98.9	-2.0	i	0.5	nt
NN=C1c2ccccc2C(=O)C1C(=O)C(c1ccccc1)c1ccccc1 (configuration not stated)	29.5*	137.0	nt	nt	0.0	50.0*
CC(=O)Nc1ccc(C(=O)n2cnc3cc(C)c(C)cc32)cc1	16.2	116.2	-4.5	i	-0.7	nt
COc1ccc2c(c1)O[C@H](c1ccc3c(c1)OCO3)[C@@H](OC(=O)N[C@H](C)C1CCCCC1)C2=O	nt	nt	14.4	i	nt	nt
Cc1cc(-c2cccc([N+](=O)[O-])c2)nc2ccccc12	-1.2	91.8	-1.3	i	0.9	nt
O=C(NCC(c1cccnc1)N1CCN(c2ccccc2F)CC1)OCc1ccccc1 (configuration not stated)	5.7	110.4	2.4	i	-0.5	nt
CCN(CC)C(=O)[C@H]1C[C@H](CC(=O)NC/C=C(\C)CCC=C(C)C)C(=O)N2CCc3c([nH]c4cc(-c5ccco5)ccc34)[C@]12C	27.0	98.5	nt	nt	-0.5	nt
CCOC(=O)c1sc(NC(=O)c2cc3n(n2)C(C(F)(F)F)CC(c2cccs2)N3)c(C(=O)OCC)c1C (configuration not stated)	29.7*	102.3	2.1	i	-1.4	2.8
CCc1nnc(NS(=O)(=O)c2ccc(N=Cc3c(C)[nH]n(-c4ccc(C)c(C)c4)c3=O)cc2)s1	37.3*	81.7	13.0	i	-3.0	55.2*
COc1ccc(Cn2c(SCc3ccccc3C)nc3cc(OC)c(OC)cc3c2=N)cc1	30.4*	106.2	-8.9	i	-1.1	15.3
O=C(Cc1ccc(Cl)cc1)Nc1cccc(S(=O)(=O)Nc2ccccc2F)c1	-6.8	126.7	8.1	i	0.4	nt
O=C(O)c1ccc(/C=N/NC(=O)c2cc(-c3ccc4c5c(cccc35)CC4)n[nH]2)cc1	28.1*	101.3	33.1	i	-0.4	34.4
CCOC(=O)Cc1csc(NS(=O)(=O)c2ccc(C(F)(F)F)cc2)n1	1.3	109.8	-2.9	i	-0.6	nt
Cc1ccc(-c2nnc(Oc3ccc(NC(=O)c4ccccc4)cc3)c3ccccc23)cc1	30.4*	94.7	4.2	i	0.2	11.3
O=S(=O)(Nc1nccs1)c1ccc(Nc2nnc(-c3ccccc3)c3ccccc23)cc1	64.2*	102.3	18.8	i	-0.1	61.9*
Cc1cc(C)c(NC(=O)CSc2nc3ccc(N4C(=O)c5ccccc5C4=O)cc3s2)c(C)c1	-2.6	96.2	8.3	i	0.3	nt
CCCn1c(C2CCCN2c2nc(-c3cccc(Br)c3)cs2)nc2cc(Cl)c(Cl)cc21 (configuration not stated)	36.1*	97.9	-5.8	i	-0.3	29.8
COc1ccc(-c2ccc(-c3nc4c(c(=O)[nH]c(=O)n4Cc4ccccc4)n3C)o2)c([N+](=O)[O-])c1	52.4*	76.3*	32.8	i	-0.6	9.0
CCCCc1cc(=O)oc2cc(OCC(=O)NC(Cc3c[nH]c4ccc(O)cc34)C(=O)O)ccc12 (configuration not stated)	4.1	90.5	-1.4	i	1.6	nt
CCOC(=O)N1CCC(NC(=O)c2ccc3c(c2)N(Cc2ccccc2)CCS3)CC1	-0.5	107.4	10.5	i	0.1	nt
Cc1ccc(C2CC(=O)N3CN(c4ccc(Br)cc4)CSC3=C2C#N)o1 (configuration not stated)	42.8*	114.6	47.6*	i	0.1	-3.8
CC1(C)Cc2c(c(N3CCOCC3)nc3sc4c(NN)ncnc4c23)CS1	33.9*	103.8	-5.8	i	-0.6	0.8
CC1=C(C#N)C(=O)NC(=O)/C1=C\c1ccc(-c2ccc(C)cc2[N+](=O)[O-])o1	4.1	98.2	nt	i	0.4	nt
